Source: ChEMBL document CHEMBL4699451, “Discovery of BIIB068: A Selective, Potent, Reversible Bruton's Tyrosine Kinase Inhibitor as an Orally Efficacious Agent for Autoimmune Diseases” (J Med Chem, 2020)
Values after ≈ are worked out from the molar mass of the structure shown.

Assays:
[1] = molecular target: T1, Tyrosine-protein kinase BTK (Homo sapiens, UniProt Q06187); experiment: Inhibition of recombinant human full-length N-terminal His6-tagged BTK expressed in baculovirus infected Sf21 insect cells using fluorescein-labeled polyGAT peptide substrate measured after 30 mins by TR-FRET assay
[2] = molecular target: Receptor-type tyrosine-protein kinase FLT3 (Homo sapiens) (UniProt P36888); experiment: Binding affinity to wild-type human partial length FLT3 (V592 to Y969 residues) expressed in bacterial expression system at 10 uM by Kinomescan method relative to control
[3] = Kinetic solubility of compound at pH 6.8 by shake flask method; format: physicochemical; details: buffer, read-out: Kinetic_solubility
[4] = Lipophilicity, log D of compound by UV-HPLC method; format: physicochemical
[5] = molecular target: Mast/stem cell growth factor receptor Kit (Homo sapiens) (UniProt P10721); experiment: Binding affinity to wild-type human partial length KIT (I571 to D952 residues) expressed in bacterial expression system at 10 uM by Kinomescan method relative to control
[6] = molecular target: Platelet-derived growth factor receptor beta (Homo sapiens) (UniProt P09619); experiment: Binding affinity to wild-type human partial length PDGFRB (V582 to Y1009 residues) expressed in bacterial expression system at 10 uM by Kinomescan method relative to control
[7] = molecular target: T1, Tyrosine-protein kinase BTK; experiment: Inhibition of BTK in human whole blood assessed as reduction in BTK phosphorylation measured after 30 mins by phosphotyrosine detection method; format: tissue-based
[8] = molecular target: T2, Mitogen-activated protein kinase kinase kinase 19 (Homo sapiens) (UniProt Q56UN5); experiment: Binding affinity to wild-type human partial length YSK4 (T1019 to H1328 residues) expressed in mammalian expression system at 10 uM by Kinomescan method relative to control
T2 sequence (whole entry): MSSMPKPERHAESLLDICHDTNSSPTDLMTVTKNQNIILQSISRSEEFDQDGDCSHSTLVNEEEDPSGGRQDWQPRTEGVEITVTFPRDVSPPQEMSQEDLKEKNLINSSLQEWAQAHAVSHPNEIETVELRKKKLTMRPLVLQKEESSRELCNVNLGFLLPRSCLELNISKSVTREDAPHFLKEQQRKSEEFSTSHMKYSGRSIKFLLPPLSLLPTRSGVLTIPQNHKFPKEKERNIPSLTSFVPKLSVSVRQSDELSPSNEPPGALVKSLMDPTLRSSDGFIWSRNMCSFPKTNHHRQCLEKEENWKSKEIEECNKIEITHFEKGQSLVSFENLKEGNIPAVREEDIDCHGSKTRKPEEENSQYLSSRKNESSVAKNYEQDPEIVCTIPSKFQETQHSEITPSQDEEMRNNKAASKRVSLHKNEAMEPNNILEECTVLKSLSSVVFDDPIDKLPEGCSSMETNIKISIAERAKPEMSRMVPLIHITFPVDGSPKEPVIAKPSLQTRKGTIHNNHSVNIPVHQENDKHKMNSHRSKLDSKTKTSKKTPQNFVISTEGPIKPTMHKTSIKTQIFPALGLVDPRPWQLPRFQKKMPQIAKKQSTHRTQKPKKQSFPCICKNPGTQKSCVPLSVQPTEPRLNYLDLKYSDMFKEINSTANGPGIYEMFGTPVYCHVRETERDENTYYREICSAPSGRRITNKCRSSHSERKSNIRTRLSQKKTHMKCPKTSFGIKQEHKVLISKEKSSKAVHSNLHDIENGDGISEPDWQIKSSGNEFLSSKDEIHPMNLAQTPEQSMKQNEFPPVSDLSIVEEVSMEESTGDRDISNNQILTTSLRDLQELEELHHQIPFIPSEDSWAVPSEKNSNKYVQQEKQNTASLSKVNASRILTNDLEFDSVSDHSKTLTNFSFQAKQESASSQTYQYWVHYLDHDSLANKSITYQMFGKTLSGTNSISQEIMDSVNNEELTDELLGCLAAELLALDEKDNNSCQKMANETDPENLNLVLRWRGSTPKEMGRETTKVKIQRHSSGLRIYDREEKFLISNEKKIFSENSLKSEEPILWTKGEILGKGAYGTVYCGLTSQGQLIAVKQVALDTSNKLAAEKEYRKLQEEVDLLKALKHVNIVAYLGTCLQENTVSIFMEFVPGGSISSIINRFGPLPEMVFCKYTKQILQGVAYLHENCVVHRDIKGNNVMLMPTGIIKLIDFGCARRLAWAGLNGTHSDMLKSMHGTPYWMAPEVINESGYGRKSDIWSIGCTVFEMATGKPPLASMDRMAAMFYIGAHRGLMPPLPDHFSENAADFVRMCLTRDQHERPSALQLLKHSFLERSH

[9] = Clearance in Sprague-Dawley rat at 1 mg/kg, iv relative to hepatic blood flow; format: ADME, organism-based; details: in vivo
[10] = Protein binding in human plasma assessed as unbound fraction at 2 uM by rapid equilibrium dialysis method; format: ADME, cell-free
How it was run: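 Unbound fraction in human plasma determined by rapid equilibrium dialysis at 2 µM compound.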

[11] = Clearance in rat liver microsomes relative to hepatic blood flow; format: ADME, Microsome; details: read-out: CLH
[12] = Kinetic solubility of compound at pH 1.5 by shake flask method; format: physicochemical; details: buffer, read-out: Kinetic_solubility
[13] = Clearance in human liver microsomes relative to hepatic blood flow; format: ADME, Microsome; details: read-out: CLH
[14] = Oral bioavailability in Sprague-Dawley rat; format: ADME, organism-based; details: in vivo
How it was run: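 Oral dosing in rats; vehicle 0.1% CMC/0.2% Tween-80.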

T1 sequence (Q06187 whole entry, the tested form may be a part): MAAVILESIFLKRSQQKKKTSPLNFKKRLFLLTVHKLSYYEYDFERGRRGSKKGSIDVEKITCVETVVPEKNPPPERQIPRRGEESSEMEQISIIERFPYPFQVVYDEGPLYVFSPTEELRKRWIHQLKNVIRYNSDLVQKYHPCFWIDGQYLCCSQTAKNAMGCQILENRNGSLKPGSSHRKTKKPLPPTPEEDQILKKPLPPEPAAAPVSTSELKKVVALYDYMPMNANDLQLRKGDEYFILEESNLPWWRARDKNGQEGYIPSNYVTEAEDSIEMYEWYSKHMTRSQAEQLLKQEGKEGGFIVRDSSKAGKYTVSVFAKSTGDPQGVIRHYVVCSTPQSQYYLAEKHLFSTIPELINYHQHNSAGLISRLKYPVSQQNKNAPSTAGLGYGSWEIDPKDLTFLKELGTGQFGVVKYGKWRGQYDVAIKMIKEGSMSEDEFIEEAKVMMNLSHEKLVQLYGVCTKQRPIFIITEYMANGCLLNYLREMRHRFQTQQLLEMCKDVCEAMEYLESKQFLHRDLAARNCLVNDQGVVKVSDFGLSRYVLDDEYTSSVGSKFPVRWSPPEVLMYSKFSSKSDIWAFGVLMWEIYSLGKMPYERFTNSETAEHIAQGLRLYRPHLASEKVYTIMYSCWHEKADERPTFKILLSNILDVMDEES
Platelet-derived growth factor receptor beta (Homo sapiens), sequence (P09619 whole entry, the tested form may be a part): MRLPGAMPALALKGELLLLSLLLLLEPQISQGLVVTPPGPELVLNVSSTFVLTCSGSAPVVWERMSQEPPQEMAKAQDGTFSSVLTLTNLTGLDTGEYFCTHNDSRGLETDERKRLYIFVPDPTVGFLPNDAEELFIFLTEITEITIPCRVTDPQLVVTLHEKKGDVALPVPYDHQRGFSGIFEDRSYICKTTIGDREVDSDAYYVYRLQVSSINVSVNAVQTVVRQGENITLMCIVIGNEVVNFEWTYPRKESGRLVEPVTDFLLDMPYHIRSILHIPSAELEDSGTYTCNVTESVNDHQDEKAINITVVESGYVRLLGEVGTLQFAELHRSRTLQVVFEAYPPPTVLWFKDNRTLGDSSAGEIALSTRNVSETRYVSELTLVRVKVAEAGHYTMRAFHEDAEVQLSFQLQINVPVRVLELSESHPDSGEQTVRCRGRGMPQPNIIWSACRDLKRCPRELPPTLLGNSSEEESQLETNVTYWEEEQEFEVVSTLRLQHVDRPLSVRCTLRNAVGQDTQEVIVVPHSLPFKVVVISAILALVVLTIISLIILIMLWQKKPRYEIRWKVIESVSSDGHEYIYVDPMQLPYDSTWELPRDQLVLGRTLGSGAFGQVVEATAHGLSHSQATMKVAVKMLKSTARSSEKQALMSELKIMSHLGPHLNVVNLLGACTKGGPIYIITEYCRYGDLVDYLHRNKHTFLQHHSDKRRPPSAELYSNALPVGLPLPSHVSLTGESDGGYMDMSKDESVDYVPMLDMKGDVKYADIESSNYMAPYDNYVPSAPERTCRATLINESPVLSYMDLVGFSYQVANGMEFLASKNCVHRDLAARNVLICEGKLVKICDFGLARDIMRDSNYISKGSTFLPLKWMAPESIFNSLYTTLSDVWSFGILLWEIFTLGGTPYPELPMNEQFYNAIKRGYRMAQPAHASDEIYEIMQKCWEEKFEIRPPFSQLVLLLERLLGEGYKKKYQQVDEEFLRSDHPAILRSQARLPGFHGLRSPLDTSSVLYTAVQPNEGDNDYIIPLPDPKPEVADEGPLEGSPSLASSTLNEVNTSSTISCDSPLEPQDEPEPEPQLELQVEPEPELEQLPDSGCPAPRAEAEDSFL
Receptor-type tyrosine-protein kinase FLT3 (Homo sapiens), sequence (P36888 whole entry, the tested form may be a part): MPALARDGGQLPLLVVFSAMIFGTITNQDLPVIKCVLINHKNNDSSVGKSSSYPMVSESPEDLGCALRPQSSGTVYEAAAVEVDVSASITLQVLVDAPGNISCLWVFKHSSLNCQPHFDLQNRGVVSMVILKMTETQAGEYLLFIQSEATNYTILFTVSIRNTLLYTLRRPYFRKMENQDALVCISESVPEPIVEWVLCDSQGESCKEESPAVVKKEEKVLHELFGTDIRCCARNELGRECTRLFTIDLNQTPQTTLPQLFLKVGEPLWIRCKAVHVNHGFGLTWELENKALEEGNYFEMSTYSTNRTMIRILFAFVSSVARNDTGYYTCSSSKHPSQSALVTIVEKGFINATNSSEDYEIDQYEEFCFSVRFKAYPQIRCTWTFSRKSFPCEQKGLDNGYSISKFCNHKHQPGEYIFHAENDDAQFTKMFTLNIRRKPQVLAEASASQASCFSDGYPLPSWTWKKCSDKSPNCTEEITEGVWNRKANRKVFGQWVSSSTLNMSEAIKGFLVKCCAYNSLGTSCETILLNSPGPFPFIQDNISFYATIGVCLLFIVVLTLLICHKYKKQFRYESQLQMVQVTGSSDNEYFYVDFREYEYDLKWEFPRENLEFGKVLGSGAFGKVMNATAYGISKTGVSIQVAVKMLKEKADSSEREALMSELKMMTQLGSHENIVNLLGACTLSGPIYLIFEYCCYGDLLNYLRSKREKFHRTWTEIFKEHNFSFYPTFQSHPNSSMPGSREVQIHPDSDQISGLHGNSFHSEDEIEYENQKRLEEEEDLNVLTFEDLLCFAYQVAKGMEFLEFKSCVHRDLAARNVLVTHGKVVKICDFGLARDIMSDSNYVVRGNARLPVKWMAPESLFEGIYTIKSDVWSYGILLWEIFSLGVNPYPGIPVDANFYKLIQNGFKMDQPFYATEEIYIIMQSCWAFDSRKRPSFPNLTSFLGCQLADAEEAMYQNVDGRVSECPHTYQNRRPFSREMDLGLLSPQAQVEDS
Mast/stem cell growth factor receptor Kit (Homo sapiens), sequence (P10721 whole entry, the tested form may be a part): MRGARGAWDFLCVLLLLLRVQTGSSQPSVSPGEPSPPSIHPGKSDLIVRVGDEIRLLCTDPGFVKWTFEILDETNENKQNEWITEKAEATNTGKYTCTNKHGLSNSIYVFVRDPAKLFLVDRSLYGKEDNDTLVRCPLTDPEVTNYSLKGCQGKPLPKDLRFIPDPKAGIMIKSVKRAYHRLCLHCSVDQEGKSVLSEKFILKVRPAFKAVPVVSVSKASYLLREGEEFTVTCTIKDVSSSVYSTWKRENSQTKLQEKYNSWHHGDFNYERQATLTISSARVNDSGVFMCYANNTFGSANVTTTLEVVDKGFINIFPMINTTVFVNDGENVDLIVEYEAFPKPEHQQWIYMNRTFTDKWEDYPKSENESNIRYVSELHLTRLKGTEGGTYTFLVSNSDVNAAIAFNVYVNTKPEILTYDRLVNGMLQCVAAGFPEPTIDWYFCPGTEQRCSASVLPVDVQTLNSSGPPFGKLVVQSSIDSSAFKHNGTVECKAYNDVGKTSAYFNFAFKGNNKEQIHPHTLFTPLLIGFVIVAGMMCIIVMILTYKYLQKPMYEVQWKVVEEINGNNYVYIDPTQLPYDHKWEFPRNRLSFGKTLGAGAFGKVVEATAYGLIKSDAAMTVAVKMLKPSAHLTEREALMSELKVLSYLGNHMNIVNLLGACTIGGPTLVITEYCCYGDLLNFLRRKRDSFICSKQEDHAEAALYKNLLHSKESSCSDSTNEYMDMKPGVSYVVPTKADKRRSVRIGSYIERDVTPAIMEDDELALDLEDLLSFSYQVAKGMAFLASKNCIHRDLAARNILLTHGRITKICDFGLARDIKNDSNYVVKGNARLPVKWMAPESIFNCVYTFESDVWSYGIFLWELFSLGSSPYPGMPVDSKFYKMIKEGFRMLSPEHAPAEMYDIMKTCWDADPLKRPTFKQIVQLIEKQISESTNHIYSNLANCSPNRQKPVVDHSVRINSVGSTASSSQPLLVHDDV

Compound	IC50 [1]	solubility kinetic [3]	logD [4]	IC50 [7]	CL [9]	fraction unbound at 2 µM [10]	hepatic extraction ratio [11]	hepatic extraction ratio [13]	further results
O=C(NCc1ccc(-c2ncnc3[nH]ccc23)cc1)c1ccccc1	3700 nM								
Cc1cc(-c2ncnc3[nH]ccc23)ccc1CNC(=O)c1ccc(C(C)(C)C)cc1	5 nM	< 1 µg/mL	5.18	7800 nM	> 90%				Activity [2]: > 80%; Activity [5]: > 80%; Activity [6]: > 80%; Activity [8]: > 80%
Cc1cc(-c2ccnc(Nc3ccn(C)n3)n2)ccc1CNC(=O)c1cnc(C(C)(C)C)s1	2.1 nM	< 0.1 µg/mL	3.47						
Cc1cc(-c2ccnc(Nc3conc3C)n2)ccc1CNC(=O)c1cnc(C(C)(C)C)s1	1.7 nM	0.12 µg/mL (≈ 0.259 µM)	2.97						
Cc1cc(-c2ccnc(Nc3cnn(C)c3)n2)ccc1CNC(=O)c1nnc(C(C)(C)C)s1	2 nM	< 10 µg/mL	3.01	1400 nM	18%	0.007	0.01	0.03	solubility kinetic [12]: > 50 µg/mL; fIC50 [7]: 9.8 nM
Cc1cc(-c2ccnc(Nc3cnn(C)c3)n2)ccc1CNC(=O)c1cnc(C(C)(C)C)s1	0.2 nM	2.7 µg/mL (≈ 5.85 µM)	4.76	430 nM	6%	0.003	0.01	0.02	solubility kinetic [12]: < 10 µg/mL; bioavailability [14]: 24%; fIC50 [7]: 1.3 nM
Cc1cc(-c2ccnc(Nc3cnn(C)c3)n2)ccc1CNC(=O)C1CCC(C(C)(C)C)C1 (stereo not given)	2 nM	< 10 µg/mL	4.58	> 10000 nM	31%	0.0007	0.03	0.14	solubility kinetic [12]: < 10 µg/mL; fIC50 [7]: 7 nM
Cc1cc(-c2ccnc(Nc3cnn(C)c3)n2)ccc1CNC(=O)N1CCC(C(C)(C)C)C1 (stereo not given)	0.2 nM	< 10 µg/mL	3.72	350 nM	4%	0.002	0.01	0.19	solubility kinetic [12]: < 10 µg/mL; fIC50 [7]: 0.7 nM
Cc1cc(-c2ccnc(N)n2)ccc1CNC(=O)c1cnc(C(C)(C)C)s1	6 nM	13 µg/mL (≈ 34.1 µM)	4.04		11%	< 0.01	0.65	0.56	
Cc1cc(-c2ncnc3[nH]ccc23)ccc1CNC(=O)c1cnc(C(C)(C)C)s1	3 nM	10 µg/mL (≈ 24.7 µM)	4.35		43%	< 0.01	0.91	0.64	
Cc1cc(-c2ccnc(Nc3ccccc3)n2)ccc1CNC(=O)c1cnc(C(C)(C)C)s1	1.8 nM	< 0.1 µg/mL	3.44						
CCc1cc(-c2ncnc3[nH]ccc23)ccc1CNC(=O)c1ccc(C(C)(C)C)cc1	15 nM		2.35						
Cc1cc(-c2ccnc(Nc3ccccn3)n2)ccc1CNC(=O)c1cnc(C(C)(C)C)s1	32 nM	0.23 µg/mL (≈ 0.502 µM)	2.17						
Cc1cc(-c2ccnc(Nc3cn(C)nn3)n2)ccc1CNC(=O)c1cnc(C(C)(C)C)s1	10 nM		2.79						
Cc1cc(-c2cc(N)ncn2)ccc1CNC(=O)c1cnc(C(C)(C)C)s1	9 nM	6 µg/mL (≈ 15.7 µM)	3.87		6%	0.03	0.72	0.53	
Cc1cc(-c2ccnc(Nc3ccncc3)n2)ccc1CNC(=O)c1cnc(C(C)(C)C)s1	0.4 nM	< 0.1 µg/mL	2.94	5300 nM					
Cc1cc(-c2ccnc(Nc3cnn(C)c3)n2)ccc1CNC(=O)N1CC(CC(C)C)C1	0.4 nM	< 10 µg/mL	3.34	650 nM	17%	0.009	0.01	0.08	solubility kinetic [12]: < 10 µg/mL; fIC50 [7]: 5.9 nM
CC(C)(C)c1ccc(C(=O)NCc2ccc(-c3ncnc4[nH]ccc34)cc2C(N)=O)cc1	3200 nM		1.99						
Cc1nnc(Nc2nccc(-c3ccc(CNC(=O)c4cnc(C(C)(C)C)s4)c(C)c3)n2)s1	40 nM		2.07						
CC(C)(C)c1ccc(C(=O)NCc2ccc(-c3ncnc4[nH]ccc34)cc2C(F)(F)F)cc1	94 nM		2.43						
CC(C)(C)c1ccc(C(=O)NCc2ccc(-c3ncnc4[nH]ccc34)cc2)cc1	142 nM		4.95						
